Molecules are shown by their SMILES.

Four molecules from ChEMBL document CHEMBL1123133, “1H-2-Benzopyran-1-one derivatives, microbial products with pharmacological activity. Conversion into orally active derivatives with antiinflammatory and antiulcer activities” (J Med Chem, 1985) can be followed below.

The subject of series [1] is Rattus norvegicus. Kind of series: Concentration 6f detected in blood of rat 1 hr after an oral dose of 200 mg/kg; ND is Not Detected. The following applies: in vivo. Type of series: ADME, organism-based. The arrangement: dose 200 mg/kg, route oral. The essentials: (§1)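 Male Wistar rats (120–160 g), 5–7 per group, fasted 24 h, given 200 mg/kg orally as aqueous HCl salt formulation (drug/glycerin/HCO-60 1/12/0.05 by weight). Jugular blood taken under ether at 1 or 3 h into citric acid; plasma deproteinized with ethanol (acetone for 5d) and analysed by C18 HPLC at 254 nm. Values recovery-corrected, mean of 6–7 rats.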

The subject of series [2] is Rattus norvegicus. Kind of series: Concentration 6f detected in blood of rat 3 hr after an oral dose of 200 mg/kg; ND is Not Detected. Type of series: ADME, organism-based. The arrangement: dose 200 mg/kg, route oral. Particulars: in vivo. The method in brief: as §1
Series [3] deals with Rattus norvegicus. Kind of series: Concentration 1 detected in blood of rat 1 hr after an oral dose of 200 mg/kg; ND is Not Detected. Format: ADME, organism-based. The arrangement: dose 200 mg/kg, route oral. Particulars: in vivo. The method in brief:
as §1

Series [4] has as its system Rattus norvegicus. Kind of series: Concentration 1 detected in blood of rat 3 hr after an oral dose of 200 mg/kg; ND is Not Detected. The following applies: in vivo. Format: ADME, organism-based. The arrangement: dose 200 mg/kg, route oral. The essentials:
as §1

In series [5] the test system is Rattus norvegicus. Kind of series: Concentration 5f detected in blood of rat 1 hr after an oral dose of 200 mg/kg of the compound; ND is Not Detected. Format: ADME, organism-based. The arrangement: dose 200 mg/kg, route oral. The following applies: in vivo. The essentials:
as §1

Series [6] has as its system Rattus norvegicus. Kind of series: Concentration 5f detected in blood of rat 3 hr after an oral dose of 200 mg/kg; ND is Not Detected. Particulars: in vivo. Format: ADME, organism-based. Details: dose 200 mg/kg, route oral. The method in brief:
as §1

Series [7] in a line: Solubility in water, tested as a HCl salt. Format: physicochemical. Particulars: read-out: S. The method in brief: (§2)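 HCl salts suspended in excess in water or 10 mM phosphate buffer pH 7.5, sonicated 10 min at 20 °C to saturation, centrifuged; supernatant quantified by HPLC.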
Series [8] can be described thus: Lipid solubility measured as chloroform-water partition coefficient. Type of series: physicochemical. The method in brief: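 Partition between chloroform and 10 mM phosphate buffer pH 7.5 (1:1 volume); drug at 1 mg/mL initially in aqueous phase, shaken 20 min at 20 °C, centrifuged, both phases quantified by HPLC. HCl salts used.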
In series [9] the test system is Rattus norvegicus. Kind of series: % recovery of the compound, compound 1 and compound 6a from whole blood of 7 wistar rats after an oral dose of the compound. The following applies: in vivo. Type of series: ADME, organism-based.
Series [10] has as its system Rattus norvegicus. The experiment in a line: Gastroprotective activity as % protection against stress ulcers in 5 rats after an intraperitoneal dose of 25 mg/kg. Format: functional. The essentials:
(§3)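 Stress ulcer by restraint and water immersion: male Wistar rats (160–180 g), fasted 24 h, given test compound po or ip as HCl salt in aqueous glycerin/HCO-60 formulation (1/12/0.05 by weight). Vehicle-only controls. After 1 h, restrained in net cage and immersed in 21 °C water for 6 h. Percent ulcer inhibition calculated; five rats per dose.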

Series [11] concerns Rattus norvegicus. The experiment in a line: Gastroprotective activity as % protection against stress ulcers in 5 rats after an intraperitoneal dose of 50 mg/kg. Format: functional. The essentials:
as §3

Series [12] concerns Rattus norvegicus. Kind of series: Gastroprotective activity as % protection against stress ulcers in 5 rats after an oral dose of 100 mg/kg. Format: functional. The method in brief: as §3
Series [13] has as its system Rattus norvegicus. Kind of series: Gastroprotective activity as % protection against stress ulcers in 5 rats after an oral dose of 25 mg/kg. Format: functional. The method in brief: as §3
Series [14] relates to Rattus norvegicus. Kind of series: Gastroprotective activity as % protection against stress ulcers in 5 rats after an oral dose of 50 mg/kg. Format: functional. The method in brief: as §3
A short description of series [15]: Solubility in phosphate buffer, tested as a HCl salt. Type of series: physicochemical. The essentials:
as §2

Series [16] relates to Rattus norvegicus. Kind of series: Concentration 6e detected in blood of rat 1 hr after an oral dose of 200 mg/kg of the compound. Type of series: ADME, organism-based. Details: dose 200 mg/kg, route oral. The following applies: in vivo. The method in brief: as §1
In series [17] the test system is Rattus norvegicus. The experiment in a line: Concentration 6e detected in blood of rat 3 hr after an oral dose of 200 mg/kg of the compound. Type of series: ADME, organism-based. Details: dose 200 mg/kg, route oral. The following applies: in vivo. The essentials: as §1
The subject of series [18] is Rattus norvegicus. Kind of series: Concentration 1 detected in blood of rat 1 hr after an oral dose of 200 mg/kg; ND is Not Detected. Particulars: in vivo. Details: dose 200 mg/kg, route oral. Type of series: ADME, organism-based. The method in brief:
as §1

The test system of series [19] is Rattus norvegicus. The experiment in a line: Concentration 1 detected in blood of rat 3 hr after an oral dose of 200 mg/kg; ND is Not Detected. The arrangement: dose 200 mg/kg, route oral. Format: ADME, organism-based. Particulars: in vivo. The method in brief:
as §1

Series [20] relates to Rattus norvegicus. The experiment in a line: Concentration 5e detected in blood of rat 1 hr after an oral dose of 200 mg/kg of the compound. Format: ADME, organism-based. Details: dose 200 mg/kg, route oral. The following applies: in vivo. The method in brief:
as §1

For series [21], the system named is Rattus norvegicus. Kind of series: Concentration 5e detected in blood of rat 3 hr after an oral dose of 200 mg/kg of the compound. The following applies: in vivo. Type of series: ADME, organism-based. Details: dose 200 mg/kg, route oral. The method in brief: as §1
In series [22] the test system is Rattus norvegicus. The experiment in a line: Concentration 6d detected in blood of rat 3 hr after an oral dose of 200 mg/kg of the compound. Type of series: ADME, organism-based. The arrangement: dose 200 mg/kg, route oral. The following applies: in vivo. The method in brief: as §1
In series [23] the test system is Rattus norvegicus. Kind of series: Concentration 5d detected in blood of rat 1 hr after an oral dose of 200 mg/kg of the compound. Details: dose 200 mg/kg, route oral. Type of series: ADME, organism-based. The following applies: in vivo. The essentials: as §1
In series [24] the test system is Rattus norvegicus. The experiment in a line: Concentration 5d detected in blood of rat 3 hr after an oral dose of 200 mg/kg of the compound. Format: ADME, organism-based. The arrangement: dose 200 mg/kg, route oral. The following applies: in vivo. The essentials: as §1
Series [25] deals with Rattus norvegicus. Kind of series: Concentration 6d detected in blood of rat 1 hr after an oral dose of 200 mg/kg of the compound. Type of series: ADME, organism-based. The arrangement: dose 200 mg/kg, route oral. Particulars: in vivo. The essentials:
as §1

Series [26] has as its system Rattus norvegicus. Kind of series: Gastroprotective activity as % protection against stress ulcers in 5 rats after an oral dose of 12.5 mg/kg. Type of series: functional. The essentials:
as §3

For series [27], the system named is Rattus norvegicus. The experiment in a line: Concentration 5a detected in blood of rat 3 hr after an oral dose of 200 mg/kg of the compound. Type of series: ADME, organism-based. The arrangement: dose 200 mg/kg, route oral. Particulars: in vivo. The method in brief: as §1
Series [28] deals with Rattus norvegicus. The experiment in a line: Concentration 6a detected in blood of rat 1 hr after an oral dose of 200 mg/kg of the compound. Format: ADME, organism-based. Details: dose 200 mg/kg, route oral. Particulars: in vivo. The essentials: as §1
Series [29] relates to Rattus norvegicus. The experiment in a line: Concentration 6a detected in blood of rat 3 hr after an oral dose of 200 mg/kg of the compound. Format: ADME, organism-based. The arrangement: dose 200 mg/kg, route oral. Particulars: in vivo. The method in brief:
as §1

In series [30] the test system is Rattus norvegicus. Kind of series: % recovery 1 and compound 6a from whole blood of 7 wistar rats after an oral dose of the compound. Format: ADME, organism-based. Particulars: in vivo.
The subject of series [31] is Rattus norvegicus. The experiment in a line: Concentration 5a detected in blood of rat 1 hr after an oral dose of 200 mg/kg of the compound. Type of series: ADME, organism-based. Particulars: in vivo. The arrangement: dose 200 mg/kg, route oral. The essentials:
as §1

In the case of `CCCCCCNC1CC(=O)OC1C(O)C(=O)NC(CC(C)C)C1Cc2cccc(O)c2C(=O)O1` (centres undefined), the Concentration entry in series [1], in series [2], in series [3], in series [4], in series [5] and in series [6] was “Not detected” throughout. Besides, the results for the solubility in series [7] and in series [15] were 1600 µg/mL and 5 µg/mL, respectively. For the same molecule, the P in [8] is reported as 3000. In [9], the Recovery stood at 80%. For the same molecule, the Protection worked out at 17% in [10]; 11% in series [11]; 44% in series [12]; 11% in series [13]; 44% in series [14].

Turning to `CCCCCNC1CC(=O)OC1C(O)C(=O)NC(CC(C)C)C1Cc2cccc(O)c2C(=O)O1` (centres undefined), the Concentration in series [16] is 800 ng/mL; in series [17], 600 ng/mL; in [18] it was “Not detected”; in series [19], “Not detected”; in [20] it was 1200 ng/mL; in series [21] it was 800 ng/mL. The solubility was 7300 µg/mL in [7] and 330 µg/mL in series [15]. In addition, the P in series [8] came to 1900. The molecule also came in with a Recovery in [9] of 50%. For the same molecule, the Protection was 56% in [10]; 44% in [11]; 56% in series [12]; 44% in series [13]; 33% in series [14].

Take `CCCCNC1CC(=O)OC1C(O)C(=O)NC(CC(C)C)C1Cc2cccc(O)c2C(=O)O1` (centres undefined): the Concentration in series [22] was 1800 ng/mL; in [19] it was “Not detected”; in series [23] it was 2300 ng/mL; in [24] it was 2300 ng/mL; in series [25], 2000 ng/mL. Further, the solubility in series [7] is 100000 µg/mL; in series [15] it was 370 µg/mL. Also, in series [8], the P came out at 1700. The molecule also gave a Recovery in series [9] of 30%. Also, the Protection was determined as 44% in [10]; 89% in series [11]; 89% in series [12]; 17% in series [26]; 33% in [13]; 66% in series [14].

As for `CNC1CC(=O)OC1C(O)C(=O)NC(CC(C)C)C1Cc2cccc(O)c2C(=O)O1` (centres undefined), the Concentration worked out at 1200 ng/mL in [27], 3100 ng/mL in [28], 1100 ng/mL in series [29] and 3800 ng/mL in series [31]. The Recovery in [30] is reported as 50%. The values for the solubility in series [7] and in series [15] were 1500 µg/mL and 990 µg/mL, respectively. This molecule also gave a P in series [8] of 3750. Moreover, the Protection in series [10] worked out at 33%; in [11], 56%; in series [12] it was 66%; in series [26], 17%; in [13], 11%; in series [14] it was 56%.
